The source of these data is the array DNA melting data of Ke et al. (doi:10.1101/2024.01.08.574731).

Data set [1] in a line: melting temperature; fluorescence melt of hairpins on a sequencing array, two-state fit, raised by 9.35 °C to match UV melts. Conditions: sodium 0.088 M. The gist of the method:
(§1)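 In 50 mM Na-HEPES pH 8.0 containing 25 mM NaCl, hairpins from the library on a sequenced MiSeq flow cell were imaged for Cy3 fluorescence at 2.5 °C steps up to 60 °C, with Cy3 and quencher oligos annealed. After normalisation to pre-quench Cy3 and to control constructs, two-state fits with bootstrapping gave melting temperature and folding enthalpy. Four replicates were combined by inverse-variance weighting, and fitted temperatures were shifted up by 9.35 °C to match UV melts.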

Data set [2] in a line: folding enthalpy; higher = less favourable; fluorescence melt of hairpins on a sequencing array, two-state fit. As to conditions: sodium 0.088 M. Summed up:
as §1

For GATCCTTTGCAGGATC ((((((....)))))), the Tm in data set [1] came to 52 °C. For the same sequence, the folding enthalpy in data set [2] is -30.6 kcal/mol.
The corresponding values for GGTTCAGGAAACCGAACC (((((.(....).))))) are 47.8 °C and -26.5 kcal/mol.
The corresponding values for GATCTCGCATGAGATC ((((((....)))))) are 61.6 °C and -44.8 kcal/mol.
For the sequence GATCGCGAAAGCGAATC ((((((....))).))), the Tm in data set [1] came out at 52.5 °C. Also, in data set [2], the folding enthalpy is -14 kcal/mol.
The corresponding values for GGCCACGAAAGTGCGGCC ((((((....)))..))) are 55.6 °C and -39.6 kcal/mol.
In the same order, the values of GGGTCCGAAAGGAACCC ((((((....))).))) are 64.1 °C and -22.1 kcal/mol.
The corresponding values for GATCTTGGAAAGATC ((((((...)))))) are 51.9 °C and -34.5 kcal/mol.
Turning to AAATCGAAAGATTT (((((....))))), in data set [1], the Tm was determined as 46.6 °C. Also, in data set [2], the folding enthalpy was -13.6 kcal/mol.
The corresponding values for GATCATACAATGATC ((((((...)))))) are 48.4 °C and -39.5 kcal/mol.
The corresponding values for GCTGGGGGAAACCCCAAC (.(((((....))))).) are 38.5 °C and -13.2 kcal/mol.
Take GTTTGCGAAAGCAACAAC ((((((....)))..))): the Tm in data set [1] was found to be 33.7 °C. The folding enthalpy in data set [2] was -9.1 kcal/mol.
For the sequence GTGAATCGAAAGATCCAC (((.(((....))).))), the Tm in data set [1] worked out at 43.4 °C. For the same sequence, the folding enthalpy in data set [2] was -27.7 kcal/mol.
As for GCCTCAGGAAACTGGGGC (((.(((....))).))), the Tm in data set [1] was determined as 56 °C. Moreover, the folding enthalpy in data set [2] was -41.9 kcal/mol.
In the same order, the values of GTCACCGAAAGGTCCGAC ((((((....)))..))) are 31.1 °C and -11.2 kcal/mol.
With GATCTAAGTCTAGATC ((((((....)))))), in data set [1], the Tm came to 37.7 °C. In addition, the folding enthalpy in data set [2] was -25.4 kcal/mol.
In the same order, the values of GCGCGGCGAAAGCAACGC (((..((....))..))) are 60 °C and -15.8 kcal/mol.
GTGCTGCGAAAGCAACAC (((.(((....))).))): the Tm in data set [1] was found to be 56.5 °C. In data set [2], the folding enthalpy was -33.8 kcal/mol.
In the same order, the values of GATCGCTAAAGCGATC ((((((....)))))) are 67.1 °C and -27.7 kcal/mol.
The corresponding values for GATCTGAAGTCAGATC ((((((....)))))) are 47.7 °C and -39.1 kcal/mol.
In the case of GCCTGTGCGAAAGCAGGC (((..(((....)))))), the Tm in data set [1] turned out to be 56.5 °C. Further, the folding enthalpy in data set [2] is -26.6 kcal/mol.
In the case of GAAACCGGAAACGATTTC ((((.((....)).)))), the Tm in data set [1] came to 34 °C. Moreover, in data set [2], the folding enthalpy was -28.9 kcal/mol.
The corresponding values for GATCCTCTCAGGATC ((((((...)))))) are 55 °C and -36.4 kcal/mol.
GCGTCTCGACGC ((((....)))): the Tm in data set [1] amounted to 68.6 °C. Besides, the folding enthalpy in data set [2] is -26.9 kcal/mol.
The corresponding values for GGCGGCGGAAACGCCACC ((.((((....)))).)) are 63.7 °C and -27.5 kcal/mol.
GATCCTATGCAGGATC ((((((....)))))): the Tm in data set [1] is 53 °C. Moreover, the folding enthalpy in data set [2] was -35.2 kcal/mol.
The corresponding values for GAGGTCGGAAACGATCTC (((.(((....))).))) are 52.5 °C and -43.8 kcal/mol.
As for GCAAAGCGAAAGCGGTGC (((..((....))..))), the Tm in data set [1] came to 61.7 °C. Moreover, the folding enthalpy in data set [2] was -19.8 kcal/mol.
For GTTGTTGGAAACAGCAAC ((((.((....)).)))), in data set [1], the Tm stood at 45.3 °C. For the same sequence, in data set [2], the folding enthalpy is -16.7 kcal/mol.
Regarding GCCTAGGGAAACCTAGGC (((((((....))))))), in data set [1], the Tm is 67.5 °C. Also, the folding enthalpy in data set [2] is -36.9 kcal/mol.
The corresponding values for GTAGCGTCGAAAGACTAC (((..(((....)))))) are 24.7 °C and -9.24 kcal/mol.
The corresponding values for GATCTGTACACAGATC ((((((....)))))) are 54.6 °C and -37.4 kcal/mol.
Regarding GGCGGCGAAAGCCACGCC ((((((....)))..))), the Tm in data set [1] was found to be 63.6 °C. Besides, the folding enthalpy in data set [2] was -17.1 kcal/mol.
As to GCTGTCGAAAGACACAGC ((((((....)))..))), the Tm in data set [1] was 48.3 °C. For the same sequence, in data set [2], the folding enthalpy is -14.7 kcal/mol.
As to GATCACAATCGTGATC ((((((....)))))), in data set [1], the Tm came to 56.4 °C. Besides, the folding enthalpy in data set [2] is -38.5 kcal/mol.
The corresponding values for GCTTCCGAAAGGAGGAGC ((((((....)))..))) are 39.1 °C and -21 kcal/mol.
The corresponding values for GACACCGGAAACGGCGTC (((.(((....))).))) are 52.6 °C and -43 kcal/mol.
Regarding GCCCCATCGAAAGATGGC (((..(((....)))))), in data set [1], the Tm was 37.9 °C. Also, the folding enthalpy in data set [2] was -7.75 kcal/mol.
